In ChEMBL document CHEMBL1140929, “Synthesis and evaluation of 18F-labeled 2-phenylbenzothiazoles as positron emission tomography imaging agents for amyloid plaques in Alzheimer's disease” (J Med Chem, 2009):

Columns and labels:
[1] = biological target: Amyloid-beta precursor protein (Homo sapiens, UniProt P05067); assay: Displacement of [125I]IMPY from beta-amyloid plaques in Alzheimer's disease patient brain homogenate; assay type: tissue-based
[2] = Biodistribution in NMRI mouse urine at 3.7 MBq/mL, iv after 2 mins by gamma counting; assay type: ADME, organism-based; details: in vivo
In short: (§1)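 Male NMRI mice (30-40 g) anaesthetised with 0.1 mL ip Hypnorm (fentanyl citrate 63 µg/mL, fluanisone 2 mg/mL). Each received 0.1 mL of HPLC-purified 18F tracer, diluted in 0.9% NaCl to 3.7 MBq/mL (ethanol ≤10%, THF ≤0.02%), via tail vein. Killed by decapitation at 2 or 60 min; blood and organs weighed and γ-counted. Background-corrected, expressed as %ID or %ID/g.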

[3] = Biodistribution in NMRI mouse urine at 3.7 MBq/mL, iv after 60 mins by gamma counting; assay type: ADME, organism-based; details: in vivo, 1 h; in short: as §1
[4] = tested on: Kidney; assay: Biodistribution in NMRI mouse kidney at 3.7 MBq/mL, iv after 2 mins by gamma counting; assay type: ADME, organism-based; details: in vivo; in short: as §1
[5] = tested on: Kidney; assay: Biodistribution in NMRI mouse kidney at 3.7 MBq/mL, iv after 60 mins by gamma counting; assay type: ADME, organism-based; details: in vivo, 1 h; in short: as §1
[6] = tested on: Kidney; assay: Biodistribution in NMRI mouse kidney assessed per gram of tissue at 3.7 MBq/mL, iv after 2 mins by gamma counting; assay type: ADME, organism-based; details: in vivo; in short: as §1
[7] = tested on: Kidney; assay: Biodistribution in NMRI mouse kidney assessed per gram of tissue at 3.7 MBq/mL, iv after 60 mins by gamma counting; assay type: ADME, organism-based; details: in vivo, 1 h; in short: as §1
[8] = tested on: Liver; assay: Biodistribution in NMRI mouse liver at 3.7 MBq/mL, iv after 2 mins by gamma counting; assay type: ADME, organism-based; details: in vivo; in short: as §1
[9] = tested on: Liver; assay: Biodistribution in NMRI mouse liver at 3.7 MBq/mL, iv after 60 mins by gamma counting; assay type: ADME, organism-based; details: in vivo, 1 h; in short: as §1
[10] = tested on: Liver; assay: Biodistribution in NMRI mouse liver assessed per gram of tissue at 3.7 MBq/mL, iv after 2 mins by gamma counting; assay type: ADME, organism-based; details: in vivo; in short: as §1
[11] = tested on: Liver; assay: Biodistribution in NMRI mouse liver assessed per gram of tissue at 3.7 MBq/mL, iv after 60 mins by gamma counting; assay type: ADME, organism-based; details: in vivo, 1 h; in short: as §1
[12] = Biodistribution in NMRI mouse spleen/pancreas at 3.7 MBq/mL, iv after 2 mins by gamma counting; assay type: ADME, organism-based; details: in vivo; in short: as §1
[13] = Biodistribution in NMRI mouse spleen/pancreas at 3.7 MBq/mL, iv after 60 mins by gamma counting; assay type: ADME, organism-based; details: in vivo, 1 h; in short: as §1
[14] = Biodistribution in NMRI mouse spleen/pancreas assessed per gram of tissue at 3.7 MBq/mL, iv after 2 mins by gamma counting; assay type: ADME, organism-based; details: in vivo; in short: as §1
[15] = Biodistribution in NMRI mouse spleen/pancreas assessed per gram of tissue at 3.7 MBq/mL, iv after 60 mins by gamma counting; assay type: ADME, organism-based; details: in vivo, 1 h; in short: as §1
[16] = tested on: Lung; assay: Biodistribution in NMRI mouse lung at 3.7 MBq/mL, iv after 60 mins by gamma counting; assay type: ADME, organism-based; details: in vivo, 1 h; in short: as §1
[17] = tested on: Lung; assay: Biodistribution in NMRI mouse lung assessed per gram of tissue at 3.7 MBq/mL, iv after 2 mins by gamma counting; assay type: ADME, organism-based; details: in vivo; in short: as §1
[18] = tested on: Lung; assay: Biodistribution in NMRI mouse lung assessed per gram of tissue at 3.7 MBq/mL, iv after 60 mins by gamma counting; assay type: ADME, organism-based; details: in vivo, 1 h; in short: as §1
[19] = tested on: Heart; assay: Biodistribution in NMRI mouse heart at 3.7 MBq/mL, iv after 2 mins by gamma counting; assay type: ADME, organism-based; details: in vivo; in short: as §1
[20] = tested on: Heart; assay: Biodistribution in NMRI mouse heart at 3.7 MBq/mL, iv after 60 mins by gamma counting; assay type: ADME, organism-based; details: in vivo, 1 h; in short: as §1
[21] = tested on: Heart; assay: Biodistribution in NMRI mouse heart assessed per gram of tissue at 3.7 MBq/mL, iv after 2 mins by gamma counting; assay type: ADME, organism-based; details: in vivo; in short: as §1
[22] = tested on: Heart; assay: Biodistribution in NMRI mouse heart assessed per gram of tissue at 3.7 MBq/mL, iv after 60 mins by gamma counting; assay type: ADME, organism-based; details: in vivo, 1 h; in short: as §1
[23] = tested on: Intestine; assay: Biodistribution in NMRI mouse intestine at 3.7 MBq/mL, iv after 2 mins by gamma counting; assay type: ADME, organism-based; details: in vivo; in short: as §1
[24] = tested on: Intestine; assay: Biodistribution in NMRI mouse intestine at 3.7 MBq/mL, iv after 60 mins by gamma counting; assay type: ADME, organism-based; details: in vivo, 1 h; in short: as §1
[25] = tested on: Stomach; assay: Biodistribution in NMRI mouse stomach at 3.7 MBq/mL, iv after 2 mins by gamma counting; assay type: ADME, organism-based; details: in vivo; in short: as §1
[26] = tested on: Stomach; assay: Biodistribution in NMRI mouse stomach at 3.7 MBq/mL, iv after 60 mins by gamma counting; assay type: ADME, organism-based; details: in vivo, 1 h; in short: as §1
[27] = Biodistribution in NMRI mouse cerebrum at 3.7 MBq/mL, iv after 2 mins by gamma counting; assay type: ADME, organism-based; details: in vivo; in short: as §1
[28] = Biodistribution in NMRI mouse cerebrum at 3.7 MBq/mL, iv after 60 mins by gamma counting; assay type: ADME, organism-based; details: in vivo, 1 h; in short: as §1
[29] = Biodistribution in NMRI mouse cerebrum assessed per gram of tissue at 3.7 MBq/mL, iv after 2 mins by gamma counting; assay type: ADME, organism-based; details: in vivo; in short: as §1
[30] = Biodistribution in NMRI mouse cerebrum assessed per gram of tissue at 3.7 MBq/mL, iv after 60 mins by gamma counting; assay type: ADME, organism-based; details: in vivo, 1 h; in short: as §1
[31] = tested on: Cerebellum; assay: Biodistribution in NMRI mouse cerebellum at 3.7 MBq/mL, iv after 2 mins by gamma counting; assay type: ADME, organism-based; details: in vivo; in short: as §1
[32] = tested on: Cerebellum; assay: Biodistribution in NMRI mouse cerebellum at 3.7 MBq/mL, iv after 60 mins by gamma counting; assay type: ADME, organism-based; details: in vivo, 1 h; in short: as §1
[33] = tested on: Cerebellum; assay: Biodistribution in NMRI mouse cerebellum assessed per gram of tissue at 3.7 MBq/mL, iv after 2 mins by gamma counting; assay type: ADME, organism-based; details: in vivo; in short: as §1
[34] = tested on: Cerebellum; assay: Biodistribution in NMRI mouse cerebellum assessed per gram of tissue at 3.7 MBq/mL, iv after 60 mins by gamma counting; assay type: ADME, organism-based; details: in vivo, 1 h; in short: as §1
[35] = tested on: Blood; assay: Biodistribution in NMRI mouse blood at 3.7 MBq/mL, iv after 2 mins by gamma counting; assay type: ADME, organism-based; details: in vivo; in short: as §1
[36] = tested on: Blood; assay: Biodistribution in NMRI mouse blood at 3.7 MBq/mL, iv after 60 mins by gamma counting; assay type: ADME, organism-based; details: in vivo, 1 h; in short: as §1
[37] = tested on: Blood; assay: Biodistribution in NMRI mouse blood assessed per gram of tissue at 3.7 MBq/mL, iv after 2 mins by gamma counting; assay type: ADME, organism-based; details: in vivo; in short: as §1
[38] = tested on: Blood; assay: Biodistribution in NMRI mouse blood assessed per gram of tissue at 3.7 MBq/mL, iv after 60 mins by gamma counting; assay type: ADME, organism-based; details: in vivo, 1 h; in short: as §1
[39] = tested on: Lung; assay: Biodistribution in NMRI mouse lung at 3.7 MBq/mL, iv after 2 mins by gamma counting; assay type: ADME, organism-based; details: in vivo

Sequence of Amyloid-beta precursor protein (P05067 whole entry): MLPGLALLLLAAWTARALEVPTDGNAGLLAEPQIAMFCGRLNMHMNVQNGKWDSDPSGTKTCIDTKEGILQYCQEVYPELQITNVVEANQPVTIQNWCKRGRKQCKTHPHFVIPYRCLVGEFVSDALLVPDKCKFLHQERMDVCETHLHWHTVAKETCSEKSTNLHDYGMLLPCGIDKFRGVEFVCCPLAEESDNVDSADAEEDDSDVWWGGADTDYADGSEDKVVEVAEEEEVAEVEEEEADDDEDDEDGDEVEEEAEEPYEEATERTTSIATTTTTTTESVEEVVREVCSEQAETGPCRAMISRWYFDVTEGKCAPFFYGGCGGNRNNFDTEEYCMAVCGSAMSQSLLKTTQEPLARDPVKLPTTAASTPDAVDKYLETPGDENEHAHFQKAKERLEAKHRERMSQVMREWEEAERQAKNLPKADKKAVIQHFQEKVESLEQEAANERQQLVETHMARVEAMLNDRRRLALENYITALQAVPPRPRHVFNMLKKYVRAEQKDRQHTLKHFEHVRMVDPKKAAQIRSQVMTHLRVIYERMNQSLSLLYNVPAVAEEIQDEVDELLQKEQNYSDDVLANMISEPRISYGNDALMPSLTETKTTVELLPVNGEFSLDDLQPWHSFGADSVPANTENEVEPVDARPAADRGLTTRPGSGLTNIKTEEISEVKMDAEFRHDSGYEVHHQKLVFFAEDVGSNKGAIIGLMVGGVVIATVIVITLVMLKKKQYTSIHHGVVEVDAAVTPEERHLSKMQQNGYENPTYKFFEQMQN

| SMILES | Ki [1] [nM] | Drug uptake [2] [%ID] | Drug uptake [3] [%ID] | Drug uptake [5] [%ID] | Drug uptake [6] [% ID/g] | Drug uptake [7] [% ID/g] | Drug uptake [8] [%ID] | Drug uptake [9] [%ID] | Drug uptake [10] [% ID/g] | Drug uptake [11] [% ID/g] | Drug uptake [12] [%ID] | Drug uptake [13] [%ID] | Drug uptake [14] [% ID/g] | Drug uptake [15] [% ID/g] | Drug uptake [16] [%ID] | Drug uptake [17] [% ID/g] | Drug uptake [18] [% ID/g] | Drug uptake [19] [%ID] | Drug uptake [20] [%ID] | Drug uptake [21] [% ID/g] | other results |
| --- | --- | --- | --- | --- | --- | --- | --- | --- | --- | --- | --- | --- | --- | --- | --- | --- | --- | --- | --- | --- | --- |
| O=C(O)c1ccc2nc(-c3ccc(F)cc3)sc2c1 | > 4000 | – | – | – | – | – | – | – | – | – | – | – | – | – | – | – | – | – | – | – | – |
| Oc1cc(O)c2sc(-c3ccc(F)cc3)nc2c1 | 776 | – | – | – | – | – | – | – | – | – | – | – | – | – | – | – | – | – | – | – | – |

More lines, main results first:

| Ki [1] [nM] | Drug uptake [2] [%ID] | Drug uptake [3] [%ID] | Drug uptake [5] [%ID] | Drug uptake [6] [% ID/g] | Drug uptake [7] [% ID/g] | Drug uptake [8] [%ID] | Drug uptake [9] [%ID] | Drug uptake [10] [% ID/g] | Drug uptake [11] [% ID/g] | Drug uptake [12] [%ID] | Drug uptake [13] [%ID] | Drug uptake [14] [% ID/g] | Drug uptake [15] [% ID/g] | Drug uptake [16] [%ID] | Drug uptake [17] [% ID/g] | Drug uptake [18] [% ID/g] | Drug uptake [19] [%ID] | Drug uptake [20] [%ID] | Drug uptake [21] [% ID/g] | SMILES | other results |
| --- | --- | --- | --- | --- | --- | --- | --- | --- | --- | --- | --- | --- | --- | --- | --- | --- | --- | --- | --- | --- | --- |
| 5.7 | – | – | – | – | – | – | – | – | – | – | – | – | – | – | – | – | – | – | – | Cc1ccc2nc(-c3ccc(F)cc3)sc2c1 | – |
| – | 0.2 | 16.9 | 9.4 | 13.9 | 14.2 | 19.9 | 13.6 | 9.9 | 6.7 | 1.3 | 0.2 | 4.1 | 0.4 | 0.6 | 9.9 | 2.1 | 0.8 | 0.1 | 3.9 | COc1ccc2nc(-c3ccc([18F])cc3)sc2c1 | Drug uptake [4]: 8.6 %ID; Drug uptake [22]: 0.6 % ID/g; Drug uptake [23]: 8.4 %ID; Drug uptake [24]: 34.3 %ID; Drug uptake [25]: 1.1 %ID; Drug uptake [26]: 1.2 %ID; Drug uptake [27]: 1.57 %ID; Drug uptake [28]: 0.13 %ID; Drug uptake [29]: 5.1 % ID/g; Drug uptake [30]: 0.43 % ID/g; Drug uptake [31]: 0.56 %ID; Drug uptake [32]: 0.07 %ID; Drug uptake [33]: 5.12 % ID/g; Drug uptake [34]: 0.68 % ID/g; Drug uptake [35]: 4.9 %ID; Drug uptake [36]: 4.4 %ID; Drug uptake [37]: 2 % ID/g; Drug uptake [38]: 1.7 % ID/g |
| – | 0.2 | 5.8 | 2.3 | 9.3 | 3.6 | 24.8 | 51.8 | 12 | 24.6 | 1.3 | 0.1 | 4 | 0.4 | 0.3 | 14.4 | 1.3 | 0.9 | 0.1 | 5.4 | Cc1ccc2nc(-c3ccc([18F])cc3)sc2c1 | Drug uptake [39]: 3.6 %ID; Drug uptake [22]: 0.5 % ID/g; Drug uptake [23]: 8.9 %ID; Drug uptake [24]: 19.3 %ID; Drug uptake [25]: 1.3 %ID; Drug uptake [26]: 1.1 %ID; Drug uptake [27]: 1.62 %ID; Drug uptake [28]: 0.07 %ID; Drug uptake [29]: 5.33 % ID/g; Drug uptake [30]: 0.27 % ID/g; Drug uptake [31]: 0.42 %ID; Drug uptake [32]: 0.04 %ID; Drug uptake [33]: 5.99 % ID/g; Drug uptake [34]: 0.39 % ID/g; Drug uptake [35]: 5.7 %ID; Drug uptake [36]: 2.8 %ID; Drug uptake [37]: 2.2 % ID/g; Drug uptake [38]: 1.1 % ID/g |
